Data set [1] in a line: Antioxidant activity assessed as ABTS free radical scavenging activity measured as trolox equivalent after 1 hr by spectrophotometry. In kind it is physicochemical. The procedure, abridged: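 ABTS radical cation generated by passing 5 mM ABTS stock through MnO2 and filtering; 245 µL radical solution added to 5 µL sample or trolox, stirred 30 s, kept dark 1 h, A734 read against MeOH blanks. Trolox calibration; expressed as µmol trolox/µmol compound; triplicate analyses, mean ± SEM of three experiments.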

Data set [2] is described as follows: Antioxidant activity assessed as DPPH free radical scavenging activity measured as trolox equivalent after 30 mins by spectrophotometry. Type of data set: physicochemical. The conditions noted are these: 0.5 h. Details: unit not given beside the values. The procedure, abridged:
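Sample or trolox (5 µL) mixed with 250 µL methanolic DPPH (0.025 g/L), shaken, held in darkness 30 min, absorbance at 515 nm. Calibrated with trolox solutions; reported as µmol trolox/µmol compound; triplicate, mean ± SEM of three experiments.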
For orientation: The DPPH test is a chemical assay of radical scavenging.

Data set [3] can be described thus: Antioxidant activity assessed as total polyphenolics measured as gallic acid equivalent after 30 mins by Folin-Ciocalteu assay. Type of data set: physicochemical. The note with it: 0.5 h.
For data set [4], the target named is Amyloid-beta precursor protein (Homo sapiens) (UniProt P05067). The data set is described as follows: Inhibition of aggregation of amyloid beta (1 to 42) (unknown origin) expressed in Escherichia coli BL21 (DE3) at 10 uM after 24 hrs by thioflavin S fluorescence assay. In a few lines:
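E. coli BL21(DE3) carrying Aβ42 plasmid grown overnight at 37 °C in LB with kanamycin 50 µg/mL; diluted into LB with kanamycin, 1 mM IPTG, compound in DMSO and Th-S, grown 24 h at 37 °C, 1400 rpm; DMSO-only negative control. Th-S emission 455 nm (ex 375 nm) normalised to OD600, induced untreated cells set as 100%; mean ± SEM of four experiments.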

For data set [5], the target named is Microtubule-associated protein tau (Homo sapiens) (UniProt P10636). The data set is described as follows: Inhibition of aggregation of TAU (unknown origin) expressed in Escherichia coli BL21 (DE3) at 10 uM after 24 hrs by thioflavin S fluorescence assay. The procedure, abridged: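 E. coli BL21(DE3) with pTARA (T7 RNA polymerase under pBAD) transformed with pRKT42 encoding four-repeat tau; overnight culture at 37 °C in M9 with 0.5% glucose, ampicillin 50 µg/mL, chloramphenicol 12.5 µg/mL. Th-S fluorescence at 455 nm (ex 375 nm) normalised to OD600, with induced untreated cells as 100%; mean ± SEM of four experiments.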
Microtubule-associated protein tau (Homo sapiens), sequence (P10636 whole entry): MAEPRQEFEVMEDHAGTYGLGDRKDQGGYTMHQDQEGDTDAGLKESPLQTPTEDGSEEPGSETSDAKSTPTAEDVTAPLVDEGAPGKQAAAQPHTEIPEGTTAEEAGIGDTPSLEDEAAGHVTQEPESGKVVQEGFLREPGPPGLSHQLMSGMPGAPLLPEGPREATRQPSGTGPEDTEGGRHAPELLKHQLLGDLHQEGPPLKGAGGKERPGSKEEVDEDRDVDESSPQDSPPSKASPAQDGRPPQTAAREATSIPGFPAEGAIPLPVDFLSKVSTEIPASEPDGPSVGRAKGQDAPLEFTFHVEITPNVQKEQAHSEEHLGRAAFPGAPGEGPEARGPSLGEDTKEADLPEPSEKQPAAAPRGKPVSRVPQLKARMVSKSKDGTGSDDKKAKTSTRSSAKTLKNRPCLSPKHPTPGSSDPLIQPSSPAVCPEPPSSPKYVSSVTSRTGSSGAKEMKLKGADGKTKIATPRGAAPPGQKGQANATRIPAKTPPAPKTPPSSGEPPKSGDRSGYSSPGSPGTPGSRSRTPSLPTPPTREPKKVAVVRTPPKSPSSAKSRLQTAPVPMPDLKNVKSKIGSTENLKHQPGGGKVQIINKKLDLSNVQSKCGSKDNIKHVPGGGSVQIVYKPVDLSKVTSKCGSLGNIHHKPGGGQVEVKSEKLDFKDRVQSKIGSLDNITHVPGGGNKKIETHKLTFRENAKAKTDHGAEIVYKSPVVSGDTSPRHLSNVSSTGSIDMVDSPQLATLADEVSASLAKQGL

In data set [6] the target is T1, Acetylcholinesterase (Homo sapiens, UniProt P22303). The data set is described as follows: Inhibition of human recombinant AChE using acetylthiocholine iodide as substrate preincubated for 20 mins before substrate addition by Ellman method. (In general: In Ellman's method for cholinesterases, released thiocholine reacts with DTNB.)
T1 sequence (P22303 whole entry): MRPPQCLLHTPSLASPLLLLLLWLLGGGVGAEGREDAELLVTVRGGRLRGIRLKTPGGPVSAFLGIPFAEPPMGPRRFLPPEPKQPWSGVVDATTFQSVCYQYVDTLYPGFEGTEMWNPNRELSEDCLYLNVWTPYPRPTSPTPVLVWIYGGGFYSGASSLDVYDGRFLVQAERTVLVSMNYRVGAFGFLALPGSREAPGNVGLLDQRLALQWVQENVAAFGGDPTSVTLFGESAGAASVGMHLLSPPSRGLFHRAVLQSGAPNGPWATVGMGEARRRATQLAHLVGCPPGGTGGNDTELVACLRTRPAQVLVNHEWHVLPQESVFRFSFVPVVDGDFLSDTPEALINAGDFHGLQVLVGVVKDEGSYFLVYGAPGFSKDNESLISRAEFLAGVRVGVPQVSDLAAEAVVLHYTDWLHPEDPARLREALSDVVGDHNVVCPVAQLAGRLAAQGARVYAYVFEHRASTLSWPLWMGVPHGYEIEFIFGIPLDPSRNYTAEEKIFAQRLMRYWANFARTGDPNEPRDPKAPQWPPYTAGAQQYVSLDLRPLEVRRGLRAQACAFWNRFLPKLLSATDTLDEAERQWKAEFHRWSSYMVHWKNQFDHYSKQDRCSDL
Data set [7] concerns the target T2, Cholinesterase (Homo sapiens, UniProt P06276). The data set is described as follows: Inhibition of human serum BChE using butyrylthiocholine iodide preincubated for 20 mins before substrate addition by Ellman method. In a few lines: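 Ellman spectrophotometric assay in 0.1 M phosphate buffer. Enzymes were human recombinant AChE and human serum BChE. Inhibitor (at least 10 increasing concentrations, in duplicate) was preincubated 20 min at 37 °C. Acetylthiocholine iodide (450 µM, AChE) or butyrylthiocholine iodide (300 µM, BChE) was then added and reacted 5 min at 37 °C, with absorbance read at 414 nm. The no-inhibitor control set 100% activity. IC50 came from non-linear regression, at least 4 experiments.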

Another data set can be described thus: in vitro. The conditions noted are these: PAMPA.
For data set [8], the target named is T1, Acetylcholinesterase. The data set is described as follows: Inhibition of human recombinant AChE using acetylthiocholine iodide as substrate at 10 uM preincubated for 20 mins before substrate addition by Ellman method.
For data set [9], the target named is T2, Cholinesterase. The data set is described as follows: Inhibition of human serum BChE using butyrylthiocholine iodide at 10 uM preincubated for 20 mins before substrate addition by Ellman method.

T2 sequence (P06276 whole entry): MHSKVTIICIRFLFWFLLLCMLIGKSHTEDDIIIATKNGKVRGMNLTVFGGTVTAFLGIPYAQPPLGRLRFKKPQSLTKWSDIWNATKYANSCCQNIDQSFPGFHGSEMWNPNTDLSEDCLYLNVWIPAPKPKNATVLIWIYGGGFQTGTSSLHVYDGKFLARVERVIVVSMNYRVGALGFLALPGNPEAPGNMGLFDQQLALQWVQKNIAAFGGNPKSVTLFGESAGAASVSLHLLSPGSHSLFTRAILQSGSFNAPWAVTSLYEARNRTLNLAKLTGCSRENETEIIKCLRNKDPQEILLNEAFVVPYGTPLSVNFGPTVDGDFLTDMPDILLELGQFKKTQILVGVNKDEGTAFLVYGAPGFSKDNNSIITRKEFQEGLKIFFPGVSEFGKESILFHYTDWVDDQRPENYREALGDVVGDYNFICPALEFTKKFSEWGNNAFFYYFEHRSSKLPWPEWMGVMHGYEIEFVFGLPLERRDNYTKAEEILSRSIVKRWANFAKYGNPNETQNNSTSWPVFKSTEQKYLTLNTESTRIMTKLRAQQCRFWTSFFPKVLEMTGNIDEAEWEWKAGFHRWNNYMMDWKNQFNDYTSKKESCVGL
Amyloid-beta precursor protein (Homo sapiens), sequence (P05067 whole entry): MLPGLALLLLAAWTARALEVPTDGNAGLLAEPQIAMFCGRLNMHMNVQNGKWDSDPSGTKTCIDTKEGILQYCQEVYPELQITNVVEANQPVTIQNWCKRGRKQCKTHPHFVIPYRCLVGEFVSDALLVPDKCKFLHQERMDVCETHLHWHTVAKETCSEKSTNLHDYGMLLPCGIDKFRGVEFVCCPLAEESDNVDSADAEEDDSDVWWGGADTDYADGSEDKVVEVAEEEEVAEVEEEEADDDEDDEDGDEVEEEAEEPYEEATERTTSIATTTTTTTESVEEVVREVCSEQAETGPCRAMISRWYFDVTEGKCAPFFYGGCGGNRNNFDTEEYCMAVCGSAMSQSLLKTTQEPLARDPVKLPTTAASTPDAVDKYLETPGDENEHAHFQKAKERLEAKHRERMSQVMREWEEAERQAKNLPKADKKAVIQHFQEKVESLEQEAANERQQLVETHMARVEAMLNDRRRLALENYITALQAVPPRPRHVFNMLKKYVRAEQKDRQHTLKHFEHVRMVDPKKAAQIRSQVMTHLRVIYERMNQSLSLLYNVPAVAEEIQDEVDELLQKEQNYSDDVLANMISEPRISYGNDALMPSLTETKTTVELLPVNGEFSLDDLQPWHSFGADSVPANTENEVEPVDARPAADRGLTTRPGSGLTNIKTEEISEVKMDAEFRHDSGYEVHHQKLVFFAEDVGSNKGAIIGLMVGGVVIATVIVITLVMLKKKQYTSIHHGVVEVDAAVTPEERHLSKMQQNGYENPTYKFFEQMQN

Broadly, the inhibition is the change of the read-out against control, counted positive when it falls. With `CC1=CC2Cc3nc4cc(Cl)ccc4c(N)c3C(C1)C2` (stereo not given) [HUPRINE Y], the Activity in data set [1] is 2.6; in data set [2], 1; in data set [3], 10.2 mgequiv/g. The results for the inhibition in [4] and in data set [5] were 8.9% and 7.6%, respectively.

Broadly, the IC50 is the midpoint of a concentration-inhibition curve. The Papp is a coefficient for how fast a substance crosses the barrier. `COc1cc(CCC(=O)/C=C/c2ccc(CNc3c4c(nc5cc(Cl)ccc35)CC3CC(C)=CC4C3)cc2)cc(CN(C)C)c1O` (stereo not given): the 50% inhibitory concentration (IC50) on Acetylcholinesterase [6] came to 21.1 nM; on Cholinesterase [7], 181 nM. Besides, the Activity in data set [1] is recorded as 11.8; in data set [2], 2.8; in [3], 68.8 mgequiv/g. Further, the inhibition in data set [4] is 53.9%; in [5] it was 40.1%. In addition, the Papp in “in vitro” is 8.4 ×10⁻⁶ cm/s.

Take `COc1cc(CCC(=O)/C=C/c2ccc(CNc3c4c(nc5cc(Cl)ccc35)CC3CC(C)=CC4C3)cc2)ccc1O` (stereo not given): the IC50 on Acetylcholinesterase [6] is 18.3 nM; at Cholinesterase [7] it was 742 nM. The Activity in data set [1] stood at 10.5; in data set [2] it was 8.8; in data set [3] it was 50 mgequiv/g. Also, the inhibition came out at 70.6% in [4] and 51% in [5]. Also, in the data set “in vitro”, the Papp came out at 6.5 ×10⁻⁶ cm/s.

With `CCCCC/C=C/C(=O)CCc1ccc(O)c(OC)c1` [SHOGAOL], the Activity is 26.2 in data set [1], 12.2 in data set [2] and 384 mgequiv/g in data set [3]. The inhibition in [4] is 10.5%; in data set [5] it was 9.2%; at Acetylcholinesterase [8], 28%; against Cholinesterase [9], 6%. Besides, in the data set “in vitro”, the Papp is 14.7 ×10⁻⁶ cm/s.

Take `O=C(O)c1cc(O)c(O)c(O)c1` [GALLIC ACID]: the Activity stood at 18.6 in [1], 10.3 in data set [2] and 1033 mgequiv/g in data set [3].

For the molecule `COc1cc(CCC(=O)/C=C/CCCNc2c3c(nc4cc(Cl)ccc24)CC2CC(C)=CC3C2)ccc1O` (stereo not given), the IC50 at Acetylcholinesterase [6] was found to be 6.7 nM; on Cholinesterase [7], 982 nM. Moreover, the results for the Activity in data set [1], in data set [2] and in data set [3] were 7.6, 6.6 and 29.8 mgequiv/g, respectively. Also, the values for the inhibition in [4] and in data set [5] were 39.3% and 35.2%, respectively. The Papp in the data set “in vitro” was 11.7 ×10⁻⁶ cm/s.

The values are drawn from ChEMBL document CHEMBL3352812, “Shogaol-huprine hybrids: dual antioxidant and anticholinesterase agents with β-amyloid and tau anti-aggregating properties” (Bioorg Med Chem, 2014).
